Test results: ChEMBL document CHEMBL1132142, “Extension of the polyanionic cosalane pharmacophore as a strategy for increasing anti-HIV potency” (J Med Chem, 1999); call rule not given here

Experiments:
CEM-SS [1] = experiment: The compound was evaluated for cytotoxicity in CEM-SS cells; assay type: functional, Homo sapiens
Method in brief: (§1)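 Uninfected cells (CEM-SS or MT-4, per line) were incubated with the drug in a microtiter XTT assay. Viability was expressed as percent of the uninfected drug-free control. CC50 is the concentration causing 50% cell death. Triplicates were run per plate on two sister plates, and the two plate values were averaged.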

MT4 [2] = experiment: The compound was evaluated for cytotoxicity in MT-4 cells; assay type: functional, Homo sapiens; method in brief: as §1
MT4 [3] = experiment: The compound was evaluated for inhibition of cytopathic effect of HIV-1 IIIB in MT-4 cells; assay type: functional, cell-based, Homo sapiens
MT4 [4] = experiment: The compound was evaluated for inhibition of cytopathic effect of HIV-2ROD in MT-4 cells; assay type: functional, cell-based, Homo sapiens
CEM-SS [5] = experiment: The compound was evaluated for inhibition of cytopathic effect of HIV-1 RF in CEM-SS cells; assay type: functional, cell-based, Homo sapiens
Method in brief: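 XTT-based microtiter cytoprotection assay measuring protection from HIV-1-induced cytopathic effect, read as percent of the uninfected drug-free control. EC50 is the concentration giving 50% protection in infected cultures. Results were confirmed by cell-free supernatant reverse transcriptase and p24 levels. Each plate was run in triplicate, and the EC50 values from two sister plates were averaged.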

CEM-SS [6] = experiment: The compound was evaluated for uM; assay type: functional, cell-based, Homo sapiens

| EC50 (CEM-SS [6]) | EC50 (CEM-SS [5]; Homo sapiens, CEM-SS) [µM] | Compound | Cytotoxicity (CEM-SS [1]) [µM] | Cytotoxicity (MT4 [2]) [µM] | EC50 (MT4 [3]; Homo sapiens, MT4) [µM] | EC50 (MT4 [4]; Homo sapiens, MT4) [µM] | EC50 (CEM-SS [5]; cem-ss) [µM] | EC50 (MT4 [3]; mt4) [µM] | EC50 (MT4 [4]; mt4) [µM] |
| --- | --- | --- | --- | --- | --- | --- | --- | --- | --- |
|  |  | CC(C)CCCC(C)[C@H]1CC[C@H]2[C@@H]3CCC4C[C@@H](CCC=C(c5cc(Cl)c(O)c(C(=O)O)c5)c5cc(Cl)c(O)c(C(=O)O)c5)CC[C@]4(C)[C@H]3CC[C@]12C (stereo partly specified) | >200 | >125 | 3 | 4 |  |  |  |
|  |  | CC(C)CCCC(C)[C@H]1CC[C@H]2[C@@H]3CCC4C[C@@H](CCC=C(c5cc(Cl)c(OCc6ccccc6C(=O)[O-])c(C(=O)[O-])c5)c5cc(Cl)c(OCc6ccccc6C(=O)[O-])c(C(=O)[O-])c5)CC[C@]4(C)[C@H]3CC[C@]12C.[Na+].[Na+].[Na+].[Na+] (stereo partly specified) | >316 | 52 |  |  | 17.9 | 22.1 | > 52 |
| Not Active |  | CC(C)CCCC(C)[C@H]1CC[C@H]2[C@@H]3CCC4C[C@@H](CCC=C(c5cc(Cl)c(OCc6ccc([N+](=O)[O-])cc6)c(C(=O)O)c5)c5cc(Cl)c(OCc6ccc([N+](=O)[O-])cc6)c(C(=O)O)c5)CC[C@]4(C)[C@H]3CC[C@]12C (stereo partly specified) | >316 | 83 | > 83 |  |  |  | > 83 |
|  | 12.2 | CC(C)CCCC(C)[C@H]1CC[C@H]2[C@@H]3CCC4C[C@@H](CCC=C(c5cc(Cl)c(OCc6ccccc6[N+](=O)[O-])c(C(=O)[O-])c5)c5cc(Cl)c(OCc6ccccc6[N+](=O)[O-])c(C(=O)[O-])c5)CC[C@]4(C)[C@H]3CC[C@]12C.[Na+].[Na+] (stereo partly specified) | >316 | 99 | > 125 | > 125 |  |  |  |
|  |  | CC(C)CCCC(C)[C@H]1CC[C@H]2[C@@H]3CCC4C[C@@H](CCC=C(c5cc(Cl)c(OCc6ccccc6C(=O)O)c(C(=O)O)c5)c5cc(Cl)c(OCc6ccccc6C(=O)O)c(C(=O)O)c5)CC[C@]4(C)[C@H]3CC[C@]12C (stereo partly specified) | >316 | 37 | > 37 | > 37 |  |  |  |
| Not Active |  | CC(C)CCCC(C)[C@H]1CC[C@H]2[C@@H]3CCC4C[C@@H](CCC=C(c5cc(Cl)c(OCc6ccccc6[N+](=O)[O-])c(C(=O)O)c5)c5cc(Cl)c(OCc6ccccc6[N+](=O)[O-])c(C(=O)O)c5)CC[C@]4(C)[C@H]3CC[C@]12C (stereo partly specified) | 66 | 108 |  |  |  |  |  |
